Test results as given in ChEMBL document CHEMBL4368942, “Dual inhibitors of RAF-MEK-ERK and PI3K-PDK1-AKT pathways: Design, synthesis and preliminary anticancer activity studies of 3-substituted-5-(phenylamino) indolone derivatives” (Bioorg Med Chem, 2019).
pIC50: −log10 of the molar value. Activity calls are given as the source filed them. The calls are words filed in the database; no cut-off is given here.

How the values were obtained:
NCI-H460 = assay: Antiproliferative activity against human NCI-H460 cells after 48 hrs by MTT assay; format: functional, cell-based; conditions: NCI-H460, 48 h
Procedure, shortened: (§1)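 Cells grown in DMEM with 10% FBS and penicillin/streptomycin at 37°C, 5% CO2. 2 × 10^5 cells seeded per well in 200 µL medium. Compounds added 30 min after seeding, then 48 h incubation at 37°C. MTT (5 mg/ml stock) added for the last 4 h. Formazan dissolved in DMSO.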

A549 [1] = assay: Antiproliferative activity against human A549 cells after 48 hrs by MTT assay; format: functional, cell-based; conditions: A549, 48 h; procedure, shortened: as §1
A549 [2] = assay: Induction of apoptosis in human A549 cells assessed as late apoptotic cells at 5 uM after 12 hrs by Annexin V-FITC/propidium iodide staining-based flow cytometric analysis (reference value: 0.76%); format: functional
Procedure, shortened: (§2)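 After 12 h treatment with DMSO as control, A549 cells were harvested by trypsin, washed twice in PBS and resuspended at 1 × 10^6 cells/mL in binding buffer. Annexin V-FITC and PI staining for 30 min at room temperature in the dark. Flow cytometry with 488 nm excitation, FITC read at 530 nm and PI at 670 nm. Quadrant percentages are means of three independent experiments.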

A549 [3] = assay: Induction of apoptosis in human A549 cells assessed as necrotic cells at 5 uM after 12 hrs by Annexin V-FITC/propidium iodide staining-based flow cytometric analysis (reference value: 1.42%); format: functional; procedure, shortened: as §2
A549 [4] = assay: Induction of apoptosis in human A549 cells assessed as necrotic cells at 2.5 uM after 12 hrs by Annexin V-FITC/propidium iodide staining-based flow cytometric analysis (reference value: 1.42%); format: functional; procedure, shortened: as §2
A549 [5] = assay: Induction of apoptosis in human A549 cells assessed as viable cells at 2.5 uM after 12 hrs by Annexin V-FITC/propidium iodide staining-based flow cytometric analysis (reference value: 90.6%); format: functional; conditions: A549, 12 h, read-out: Activity; procedure, shortened: as §2
A549 [6] = assay: Induction of apoptosis in human A549 cells assessed as late apoptotic cells at 2.5 uM after 12 hrs by Annexin V-FITC/propidium iodide staining-based flow cytometric analysis (reference value: 0.76%); format: functional; procedure, shortened: as §2
A549 [7] = assay: Induction of apoptosis in human A549 cells assessed as viable cells at 5 uM after 12 hrs by Annexin V-FITC/propidium iodide staining-based flow cytometric analysis (reference value: 90.6%); format: functional; conditions: A549, 12 h, read-out: Activity; procedure, shortened: as §2
A549 [8] = assay: Induction of apoptosis in human A549 cells assessed as early apoptotic cells at 5 uM after 12 hrs by Annexin V-FITC/propidium iodide staining-based flow cytometric analysis (reference value: 7.19%); format: functional; procedure, shortened: as §2
A549 [9] = assay: Induction of apoptosis in human A549 cells assessed as early apoptotic cells at 2.5 uM after 12 hrs by Annexin V-FITC/propidium iodide staining-based flow cytometric analysis (reference value: 7.19%); format: functional; procedure, shortened: as §2
A549 [10] = assay: Inhibition of RAF/MEK/ERK in human A549 cells assessed as reduction in ERK phosphorylation at 1 uM after 8 hrs by Western blot analysis relative to control; format: cell-based
Procedure, shortened: (§3)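 Western blot with primary antibody in BSA overnight at 4°C. Washes in TBS/0.05% Tween-20, then secondary antibody for 1 h at room temperature. Chemiluminescent detection. p-ERK or p-AKT band density normalized to β-actin loading control versus control. Average of three independent experiments.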

A549 [11] = assay: Inhibition of PI3K/PDK1/AKT in human A549 cells assessed as remaining AKT phosphorylation level at 1 uM after 8 hrs by Western blot analysis
A549 [12] = assay: Inhibition of PI3K/PDK1/AKT in human A549 cells assessed as reduction in AKT phosphorylation at 2.5 uM after 8 hrs by Western blot analysis; format: cell-based; procedure, shortened: as §3
A549 [13] = assay: Inhibition of RAF/MEK/ERK in human A549 cells assessed as reduction in ERK phosphorylation at 2.5 uM after 8 hrs by Western blot analysis; format: cell-based; procedure, shortened: as §3
A549 [14] = assay: Inhibition of RAF/MEK/ERK in human A549 cells assessed as reduction in ERK phosphorylation after 8 hrs by Western blot analysis; format: cell-based; procedure, shortened: as §3
A549 [15] = assay: Inhibition of PI3K/PDK1/AKT in human A549 cells assessed as reduction in AKT phosphorylation after 8 hrs by Western blot analysis; format: cell-based; procedure, shortened: as §3
A549 [16] = assay: Inhibition of PI3K/PDK1/AKT in human A549 cells assessed as reduction in AKT phosphorylation at 1 uM after 8 hrs by Western blot analysis; format: cell-based; procedure, shortened: as §3

Structure (SMILES)	pIC50 (NCI-H460)	pIC50 (A549 [1])	further results
CCCCC1(O)C(=O)Nc2ccc(Nc3ccc(F)cc3)cc21 (configuration not stated)	4.49	5.19	
NC1(c2ccc(-c3nc4ccn5c(=O)[nH]nc5c4cc3-c3ccccc3)cc2)CCC1 [MK-2206]		5.09	inhibition (A549 [10]): Active; remaining p-AKT level (A549 [11]): 33%
Cc1ccc(Nc2ccc3c(c2)C(CCC(C)C)C(=O)N3)cc1 (configuration not stated)	4.26	5.18	
CCCCCC1(O)C(=O)Nc2ccc(Nc3ccc(F)cc3)cc21 (configuration not stated)	< 4.00	5.23	
Cc1ccc(Nc2ccc3c(c2)C(Cc2ccc4c(c2)OCO4)C(=O)N3)cc1 (configuration not stated)	4.20	4.72	
O=C1Nc2ccc(Nc3ccc(Cl)cc3)cc2/C1=C\c1ccccc1	4.87	4.82	
Cc1ccc(Nc2ccc3c(c2)/C(=C\C2CCCCC2)C(=O)N3)cc1	4.34	4.55	
CC(C)C/C=C1/C(=O)Nc2ccc(Nc3ccc(Cl)cc3)cc21	4.29	5.13	
O=C1Nc2ccc(Nc3ccc(F)cc3)cc2/C1=C\c1ccc2c(c1)OCO2	< 4.00	4.58	
CCCCCC1(O)C(=O)Nc2ccc(Nc3ccc(C)cc3)cc21 (configuration not stated)	< 4.00	5.09	
O=C1Nc2ccc(Nc3ccc(F)cc3)cc2C1(O)Cc1ccc2c(c1)OCO2 (configuration not stated)	4.09	4.60	
CCCCC1(O)C(=O)Nc2ccc(Nc3ccc(C)cc3)cc21 (configuration not stated)	4.50	5.12	
Cc1ccc(Nc2ccc3c(c2)/C(=C\c2ccc4c(c2)OCO4)C(=O)N3)cc1	< 4.00	4.78	
Cc1ccc(Nc2ccc3c(c2)C(O)(CCC(C)C)C(=O)N3)cc1 (configuration not stated)	4.64	4.90	
Cc1ccc(Nc2ccc3c(c2)C(CC2CCCCC2)C(=O)N3)cc1 (configuration not stated)	< 4.00	< 4.52	
CCCCCC1(O)C(=O)Nc2ccc(Nc3ccc(OC)cc3)cc21 (configuration not stated)	4.79	5.10	
CCCCCCC1(O)C(=O)Nc2ccc(Nc3ccc(OC)cc3)cc21 (configuration not stated)	< 4.00	4.73	
COc1ccc(Nc2ccc3c(c2)C(O)(Cc2ccccc2)C(=O)N3)cc1 (configuration not stated)	< 4.00	< 4.52	
O=C1Nc2ccc(Nc3ccc(Cl)cc3)cc2C1Cc1ccc2c(c1)OCO2 (configuration not stated)	4.44	5.22	
Cc1ccc(Nc2ccc3c(c2)C(O)(Cc2ccc4c(c2)OCO4)C(=O)N3)cc1 (configuration not stated)	4.83	4.92	
O=C1Nc2ccc(Nc3ccc(Cl)cc3)cc2C1CC1CCCCC1 (configuration not stated)	< 4.00	4.78	
CCCCCCC1(O)C(=O)Nc2ccc(Nc3ccc(C)cc3)cc21 (configuration not stated)	< 4.00	4.92	
CCCCCCC1(O)C(=O)Nc2ccc(Nc3ccc(F)cc3)cc21 (configuration not stated)	4.29	4.92	
O=C1Nc2ccc(Nc3ccc(F)cc3)cc2C1Cc1ccc2c(c1)OCO2 (configuration not stated)	< 4.00	< 4.52	

The next molecules have a higher pIC50 (A549 [1]) than those just listed; values first:

pIC50 (NCI-H460)	pIC50 (A549 [1])	Structure (SMILES)	further results
4.77	5.24	CC(C)CCC1(O)C(=O)Nc2ccc(Nc3ccc(F)cc3)cc21 (configuration not stated)	
4.52	5.27	CCCCCCC1(O)C(=O)Nc2ccc(Nc3ccc(Cl)cc3)cc21 (configuration not stated)	
	5.28	Cn1cnc2c(F)c(Nc3ccc(Br)cc3Cl)c(C(=O)NOCCO)cc21 [SELUMETINIB]	inhibition (A549 [10]): 65%; inhibition (A549 [16]): inactive
4.76	5.38	CC(C)CCC1(O)C(=O)Nc2ccc(Nc3ccc(C(F)(F)F)cc3)cc21 (configuration not stated)	
4.50	5.39	Cc1ccc(Nc2ccc3c(c2)C(O)(Cc2ccccc2)C(=O)N3)cc1 (configuration not stated)	
4.72	5.44	CCC/C=C1/C(=O)Nc2ccc(Nc3ccc(C)cc3)cc21	
4.61	5.51	O=C1Nc2ccc(Nc3ccc(Cl)cc3)cc2/C1=C\c1ccc2c(c1)OCO2	
4.69	5.51	O=C1Nc2ccc(Nc3ccc(Cl)cc3)cc2C1(O)Cc1ccccc1 (configuration not stated)	
4.74	5.52	O=C1Nc2ccc(Nc3ccc(F)cc3)cc2C1(O)Cc1ccccc1 (configuration not stated)	
4.58	5.52	O=C1Nc2ccc(Nc3ccc(Cl)cc3)cc2C1(O)Cc1ccc2c(c1)OCO2 (configuration not stated)	
4.73	5.55	CCCCCCC1(O)C(=O)Nc2ccc(Nc3ccc(C(F)(F)F)cc3)cc21 (configuration not stated)	
4.61	5.55	CCCCC1(O)C(=O)Nc2ccc(Nc3ccc(Cl)cc3)cc21 (configuration not stated)	
4.60	5.57	CC(C)CCC1(O)C(=O)Nc2ccc(Nc3ccc(Cl)cc3)cc21 (configuration not stated)	
4.88	5.62	O=C1Nc2ccc(Nc3ccc(Cl)cc3)cc2/C1=C\C1CCCCC1	
4.84	5.64	O=C1Nc2ccc(Nc3ccccc3Cl)cc2C1(O)Cc1ccccc1 (configuration not stated)	
4.92	5.64	CCCCC1(O)C(=O)Nc2ccc(Nc3ccc(C(F)(F)F)cc3)cc21 (configuration not stated)	
4.79	5.66	CCCCCC1(O)C(=O)Nc2ccc(Nc3ccc(C(F)(F)F)cc3)cc21 (configuration not stated)	
5.04	5.70	O=C1Nc2ccc(Nc3ccc(C(F)(F)F)cc3)cc2C1(O)Cc1ccccc1 (configuration not stated)	
4.31	5.70	CC(C)CCC1C(=O)Nc2ccc(Nc3ccc(Cl)cc3)cc21 (configuration not stated)	
4.39	5.72	CCCCCC1(O)C(=O)Nc2ccc(Nc3ccc(Cl)cc3)cc21 (configuration not stated)	Activity (A549 [2]): 5.65%; Activity (A549 [3]): 1.82%; Activity (A549 [4]): 2.31%; viability at 2.5 µM (A549 [5]): 83.2%; Activity (A549 [6]): 2.57%; viability at 5 µM (A549 [7]): 72.3%; Activity (A549 [8]): 20.3%; Activity (A549 [9]): 11.9%
4.74	5.74	O=C1Nc2ccc(Nc3ccc(C(F)(F)F)cc3)cc2C1(O)Cc1ccc2c(c1)OCO2 (configuration not stated)	Activity (A549 [2]): 7.57%; inhibition (A549 [12]): Active; Activity (A549 [3]): 1.7%; inhibition (A549 [13]): Active; Activity (A549 [4]): 2.25%; viability at 2.5 µM (A549 [5]): 82.7%; Activity (A549 [6]): 3.39%; viability at 5 µM (A549 [7]): 65.3%; Activity (A549 [8]): 25.5%; Activity (A549 [9]): 11.6%; inhibition (A549 [14]): Dose-dependent effect; inhibition (A549 [15]): Dose-dependent effect
